Assay outcomes deposited in PubChem BioAssay by several laboratories.
SR-BI DiI inh: mouse SR-BI HDL lipid transfer inhibition; Q61009; ldlA[mSR-BI] CHO cells, DiI-HDL uptake fluorescence, 3 h; inhibition, % at 12.5 µM; actives 0.96% (n = 320,000);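 active = mean replicate inhibition of at least 70% and a set share of replicates each scoring 70 or more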;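 note: 0% = median of neutral control wells and 100% = median of positive control wells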
GRK2 aptamer HTS: inhibitors of human GRK2 displacing RNA aptamer. bead flow cytometry, FAM-aptamer displacement from GRK2. actives 0.59% (n = 330,000). P25098. inhibition of aptamer binding, % at 10 µM. AID 488847;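 active = inhibition of aptamer binding above 40%, roughly 3 SD of noise, on plates passing a quality check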;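 note: median bead fluorescence of bound FAM aptamer so fluorescent compounds give negative values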
SR-BI uptake up: enhances SR-BI lipid uptake from DiI-HDL; CHO ldlA[mSR-BI] cells, DiI-HDL uptake fluorescence, 3 h; 100 = double the neutral-control signal; activation, % at 12.5 µM; actives 0.096% (n = 320,000); AID 504775;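 active = mean replicate activation of at least 60% and every replicate at or above 60%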;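 note: 0% = median plate neutral-control signal and 100% = twice that signal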
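Material: SR-BI-overexpressing, LDLR-lacking CHO cells; schedule: compound exposure 3 h, 37 °C; reagent: DiI-labelled HDL at 10 µg/mL final; technique: bottom-read fluorescence, 550/595 nm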
Rin1 Abl inh: blocks binding of human Rin1 to Abl; P00519+Q13671; TR-FRET Rin1/Abl binding, biochemical; inhibition, % at 7.35 µM; actives 0.4% (n = 360,000); in the data active = inhibition above about 5%, passing the limit was not always enough
GRK2 inh confirm: human GRK2 inhibition confirmation, cherry pick 1; bead-bound GRK2, FAM-aptamer displacement, flow cytometry; shares compounds with GRK2 aptamer HTS; AID 504451; actives 4% (n = 2,000); aptamer displacement, % at 10 µM;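 active = aptamer displacement above 40%, near three times the noise of non-fluorescent compounds, on plates passing quality checks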;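 note: negative values mostly reflect intrinsic compound fluorescence rather than true enhancement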
Aptamer quench 1: quenches fluorescent RNA aptamer, GRK2 hit artifact; shares compounds with GRK2 aptamer HTS; Fluorescent RNA aptamer beads, quenching, flow cytometry; active compounds read high; fluorescence change (kMESF span), kMESF (concentration not given with the values); 110 tested, under 10 active; AID 504521;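 active = compounds whose bead fluorescence drops by more than 37 kMESF across the dose range, marking them as dye quenchers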
FAM quench CP1: counter-screen for GRK2 aptamer inhibitors: fluorescent aptamer quenchers | Carboxyfluorescein RNA aptamer on beads, flow cytometry quenching; active compounds read low | fluorescence response (% of DMSO), % at 10 µM | AID 504580 | 2,000 tested, under 10 active | shares compounds with GRK2 aptamer HTS;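 active = compounds that quench the bead-bound fluorescent RNA probe, cutting fluorescence to under half of the solvent control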;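 note: counterscreen run without GRK2 so only probe quenching by compound is measured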
GRK2 CP2: human GRK2 inhibition confirmation, cherry pick 2. AID 504782. shares compounds with GRK2 aptamer HTS. inhibition of aptamer binding, % at 10 µM. bead-bound GRK2, FAM-aptamer displacement, flow cytometry. 360 tested, under 10 active;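 active = inhibition of aptamer binding above 40%, about triple the noise seen with nonglowing compounds, on plates passing quality control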;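 note: negative values mostly come from compounds that fluoresce themselves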
FAM quench CP2: aptamer fluorescence quenching in GRK2 counter-screen; 360 tested, under 10 active; fluorescence response vs DMSO, % at 10 µM; shares compounds with GRK2 aptamer HTS; carboxyfluorescein RNA aptamer beads, flow cytometry quenching; active compounds read low;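 active = response vs DMSO under 50%, meaning signal dropped by over half, treated as fluorescence quencher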;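 note: labelled aptamer on streptavidin beads without GRK2 as a quench counter-screen; 100% = bead fluorescence of DMSO wells and lower means quenching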
An asterisk follows results filed as active; i = inactive; . = no result given. Hits are enriched below; roughly 1.9% of the tested compounds scored in any of these assays.

SMILES	SR-BI DiI inh	GRK2 aptamer HTS	SR-BI uptake up	Rin1 Abl inh	GRK2 inh confirm	FAM quench CP1	others
CC(CC(C)(C)N1CC1)=NO	-1.3	.	1.3	-2.1	.	.
C#CC(CC)(CC)NC(=O)Nc1ccc(OCC)cc1	11.9	0.0	-11.9	-2.3	.	.
Cn1ncc(Cl)c1C(=O)N1CCC2(CC1)OCCO2	-11.6	3.0	11.6	-1.1	.	.
CN1CCN(C(=O)COc2ccc(S(=O)(=O)N(C)Cc3ccccc3)cc2)CC1	-1.2	54.0*	1.2	3.0	-22.2	150.8
CC[n+]1c(/C=C/N(C)c2ccccc2)sc2ccc(Cl)cc21	17.1	92.0*	-17.1	-3.9	41.4*	107.7	Aptamer quench 1=25.5
CN1CCN(c2ccc(C(F)(F)F)cc2N)CC1	-32.0	2.0	32.0	-3.4	.	.
CCCCn1c(O)c(C(C)=NCc2ccc3c(c2)OCO3)c(=O)[nH]c1=O	2.8	0.0	-2.8	-3.0	.	.
O=[N+]([O-])c1c(Cl)c(Cl)c(Cl)c(Cl)c1Cl	-9.8	.	9.8	2.1	.	.
CCOc1ccccc1-n1c(O)c(C=Nc2ccc(N(CC)CC)cc2)c(=O)[nH]c1=O	55.2	1.0	-55.2	2.4	.	.
COc1ccc(Br)cc1CN1CCN(C(=O)Cc2ccccc2)CC1	i	4.0	724.7*	1.3	.	.
C[C@H]1CN([C@@H](C)CO)C(=O)CCCn2nncc2CO[C@H]1CN(C)C(=O)Oc1ccc2ccccc2c1	.	.	.	2.8	.	.
COc1cc2c(cc1OC)-c1c(OC)c(OC)cc3c1C(C2)N(C)CC3 (configuration not stated)	76.5*	0.0	-76.5	-5.6	.	.
C[N+](C)(C)CCOC(=O)CBr	-20.6	14.0	20.6	-3.2	0.1	103.5
CCN(CC)c1ccc(N=Cc2c(O)n(-c3ccccc3C)c(=O)[nH]c2=O)cc1	19.3	27.0	-19.3	4.5	0.4	107.2
O=C1NC(=O)N(c2ccc3c(c2)OCO3)C(=O)/C1=C/c1ccc(N2CCCCC2)o1	-17.2	0.0	17.2	-16.6	.	.
COc1ccc(/C=C2/C(=O)N(Cc3ccco3)C(=O)N(C(C)C)C2=O)cc1	-2.4	8.0	2.4	-5.2	.	.
CCN(CC)CCNC(=O)c1c(O)c2ccccc2n(Cc2ccccc2)c1=O	-0.8	0.0	0.8	-3.0	.	.
NC(Cc1ccccc1Cl)c1nn[nH]n1 (configuration not stated)	.	.	.	0.8	.	.
COc1cc(C(c2c(C)[nH]n(-c3ccccc3)c2=O)c2c(C)[nH]n(-c3ccccc3)c2=O)cc(OC)c1OC	-15.7	4.0	15.7	9.7*	.	.
O=C1NC(=S)N(c2ccccc2)C(=O)/C1=C/c1ccco1	-23.6	43.0*	23.5	4.5	.	.
O=C1NC(=O)N(c2ccc3c(c2)OCO3)C(=O)/C1=C\c1ccc(-c2ccccc2C(=O)O)o1	0.1	60.0*	-0.1	-5.7	47.4*	96.1	Aptamer quench 1=4.3
CCCC[n+]1cc(/N=C(\[O-])OC)on1	-26.1	0.0	26.1	-0.4	.	.
Cc1cccc(N=Cc2c(O)n(C)c(=O)n(C)c2=O)c1	-5.4	5.0	5.4	-2.8	.	.
O=c1[nH]cc(COCC(F)(F)C(F)(F)C(F)(F)F)c(=O)[nH]1	-3.5	0.0	3.5	1.5	.	.
CCOc1cccc(N2C(=O)/C(=C/c3ccco3)C(=O)NC2=S)c1	-33.3	30.0	33.3	-0.7	.	.
SMILES	SR-BI DiI inh	GRK2 aptamer HTS	SR-BI uptake up	Rin1 Abl inh	GRK2 inh confirm	FAM quench CP1	others
Nc1cc(Cl)c2nonc2c1[N+](=O)[O-]	-69.8	0.0	69.8*	1.2	.	.
CC(C)c1ccc(NC(=O)CCNC(=O)N2C[C@H]3C[C@@H](C2)c2cccc(=O)n2C3)cc1	-4.7	4.0	4.7	-1.8	.	.
O=c1cccc2n1CC1CNCC2C1 (configuration not stated)	-9.8	1.0	9.8	0.3	.	.
Cc1ccsc1C(=O)C1CCCN(Cc2c(C)nn(C(C)C)c2C)C1 (configuration not stated)	-2.1	0.0	2.1	-1.5	.	.
N#CCCn1cc(C(=O)Nc2ccc([N+](=O)[O-])cc2)c(-c2ccc3c(c2)OCCO3)n1	1.4	66.0*	-1.4	1.0	.	.	GRK2 CP2=21.6;FAM quench CP2=100.0
Cc1cc(=O)oc2c(C)c(OCC(=O)N3CCN(Cc4ccccc4)CC3)ccc12	4.2	0.0	-4.2	-0.4	3.5	102.1
O=C1CCN(C(=O)Cc2ccccc2[N+](=O)[O-])CC1	-25.9	0.0	25.9	2.8	.	.
NCCc1c[nH]c2ccccc12	-0.4	62.0*	0.4	-2.6	-6.5	99.6
O=c1[nH]c(=O)n(Cc2ccco2)c(O)c1C=NCc1ccc2c(c1)OCO2	-9.3	0.0	9.3	0.5	0.8	102.2
CC(C)N1C(=O)/C(=C/C=C/c2ccco2)C(=O)N(Cc2ccco2)C1=O	-28.3	16.0	28.3	4.1	11.0	102.9
c1ccc(-c2ccc3c(c2)CNCc2cnnn2-3)cc1	.	.	.	3.8	.	.
CCCCCn1c(=O)c(C(=O)NCCc2ccccc2)c(O)c2ccccc21	74.9*	1.0	-74.9	-1.0	.	.
CCCn1c(C)c(C(=O)c2cccc3ccccc23)c2ccccc21	82.3*	0.0	-82.3	-1.6	.	.
Cc1c(C)c2ccc(OCC(=O)N3CCN(Cc4ccccc4)CC3)cc2oc1=O	-19.3	0.0	19.3	1.1	.	.
O=C(Nc1ccccc1)Oc1ccccc1	-9.7	3.0	9.7	-1.2	.	.
COc1cc(/C=C/[N+](=O)[O-])ccc1O	-80.8	5.0	80.8*	4.9	.	.
CCCCn1c(O)c(C=NCc2ccc3c(c2)OCO3)c(=O)[nH]c1=O	-17.4	94.0*	17.4	0.8	-1.0	96.3
CCC(=Nc1ccc2c(c1)CCC2)c1c(O)n(C2CCCCC2)c(=O)[nH]c1=O	26.6	100.0*	-26.6	-3.5	0.9	108.2
Cc1ccc(N2C(=O)/C(=C/c3ccc(CN(CCC#N)S(C)(=O)=O)o3)C(=O)NC2=S)cc1	-0.2	7.0	0.2	5.2*	.	.
COC(=O)c1ccc(NC(=O)NC(=O)Oc2ccccc2)cc1	-17.8	81.0*	17.8	2.8	-0.6	97.7
CCN1/C(=C\C=C\C2=[N+](CC)c3ccccc3C2(C)C)C(C)(C)c2ccccc21	.	70.0*	.	-23.7	23.8	99.6
CCCCCn1c(=O)c(C(=O)Nc2ccccc2Cl)c(O)c2ccccc21	92.8*	2.0	-92.8	-0.5	.	.
NC(=O)C1CCN(/C=C2\C(=O)NC(=O)N(Cc3ccco3)C2=O)CC1	-3.4	47.0*	3.4	-2.0	19.5	99.0
